Rows were chosen to be rich in hits. Some 4.9% of all compounds tested hit in one or more screens of this group.
NPY1 pot ag – potentiates or activates human NPY-Y1 receptor; P25929; NPY-Y1 expressing cells, potentiator/agonist activation; activation, % at 3.6 µM; 220,000 compounds, 0.37% hits; AID 1304; in the data active = activation above about 33%, passing the limit was not always enough;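 also: cells stimulated with NPY at EC10 then isoproterenol at EC100; 0% = low agonist plus stimulus and 100% = saturating agonist plus stimulus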
Target sequence (P25929 whole entry, looked up): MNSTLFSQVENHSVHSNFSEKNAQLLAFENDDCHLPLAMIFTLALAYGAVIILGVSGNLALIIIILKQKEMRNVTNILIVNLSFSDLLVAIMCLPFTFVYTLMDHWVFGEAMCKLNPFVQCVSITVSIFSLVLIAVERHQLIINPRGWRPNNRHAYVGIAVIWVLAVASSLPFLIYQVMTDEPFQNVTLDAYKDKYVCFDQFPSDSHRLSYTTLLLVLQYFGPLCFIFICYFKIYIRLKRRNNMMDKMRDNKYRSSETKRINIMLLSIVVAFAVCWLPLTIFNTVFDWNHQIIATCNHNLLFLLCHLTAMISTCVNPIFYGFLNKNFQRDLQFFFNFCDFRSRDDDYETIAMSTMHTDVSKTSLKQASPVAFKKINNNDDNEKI
NPY-Y2 PAM-ag – potentiators or agonists of human neuropeptide Y receptor Y2 | cells expressing NPY-Y2, potentiator/agonist read-out | activation, % at 3.6 µM | 220,000 compounds, 0.45% hits | AID 1359; in the data active = activation above about 27%;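 also: cells stimulated with NPY near EC25 plus isoproterenol at EC100; 0% = vehicle plus submaximal agonist and 100% = vehicle plus saturating agonist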
RAM inhibit – blocks the yeast RAM network. AID 868. 190,000 compounds, 1.8% hits. inhibition, % at 50 µM. S. cerevisiae dse1pr::URA3 reporter, 5-FOA growth OD615, 2 d; analog-sensitive cbk1-as2 kinase mutant strain;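 active = inhibition above a set limit, 3 SD over mean compound inhibition, cut at about 8.4% in these data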;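 also: 0% = DMSO-only wells with no growth and 100% = 10 µM 1-NA-PP1 full growth; inhibition rescues growth on 5-FOA so higher OD means more RAM inhibition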
NPY-Y1 antag – NPY-Y1 (human) receptor antagonism; P25929; inhibition, % at 3.6 µM; 200,000 compounds, 1% hits; HEK293-CNG Y1 cells, membrane potential fluorescence; NPY at EC95, then isoproterenol;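 active = inhibition above the campaign mean inhibition of all tested compounds plus 3 SD, cut at about 20% in these data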;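 also: 0% = DMSO wells given NPY plus isoproterenol and 100% = isoproterenol alone without NPY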
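Assay system: HEK293 Y1/CNG channel cell line; Doses: single compound dose of 3.6 µM, 0.4% DMSO; Timing: dye 3 h, compound 60 min room temperature, stimulation 45 min; Technique: Membrane-potential fluorescent dye readout; Measure: % inhibition of NPY effect.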
WT yeast gro inh – growth inhibition of WT yeast, mitochondrial fusion screen; mitochondrial fusion phenotypic screen, WT strain; 190,000 compounds, 2.1% hits; inhibition, % at 10 µM; in the data active = inhibition above about 58%; tested in S. cerevisiae
NPY Y2 blocker – antagonists of human neuropeptide Y receptor Y2; P49146; NPY-Y2 expressing cells, antagonist mode; inhibition, % at 2.7 µM; 140,000 compounds, 0.99% hits; AID 793; in the data active = inhibition above about 17%;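 also: 0% = vehicle with agonist challenge and 100% = reference antagonist with challenge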
Numbers without * were called inactive; ! = a repeat was not active.

Screening COc1cc(/C=C/C(=O)OCC(=O)NC2CCS(=O)(=O)C2)ccc1O (configuration not stated) returned NPY1 pot ag 0, NPY-Y2 PAM-ag -1, RAM inhibit 1, NPY-Y1 antag -1, WT yeast gro inh 1 and NPY Y2 blocker -1.
C=CCN1C(=O)C(Cc2ccc(SC(F)F)cc2)SC1=Nc1ccc(C(=O)O)cc1 (configuration not stated) was read as NPY1 pot ag 13, NPY-Y2 PAM-ag 8, RAM inhibit 8.7*, NPY-Y1 antag 0 and WT yeast gro inh -15.
For CCOC(=O)c1ccccc1NC(=O)c1ccccc1NS(C)(=O)=O the results were NPY1 pot ag -42, NPY-Y2 PAM-ag -8, RAM inhibit 2, NPY-Y1 antag 10, WT yeast gro inh -28 and NPY Y2 blocker 8.
Screening O=C(N=Nc1c(O)[nH]c2ccc(Br)cc12)c1ccccc1-n1cccc1 returned NPY1 pot ag -20, NPY-Y2 PAM-ag -1, RAM inhibit 2, NPY-Y1 antag 4, WT yeast gro inh 83* and NPY Y2 blocker 4.
`Oc1ccccc1-c1nc(/C=C/c2ccccc2)nn1-c1ccccc1` gave NPY1 pot ag -1, NPY-Y2 PAM-ag -8, RAM inhibit 5, NPY-Y1 antag -3, WT yeast gro inh 64* and NPY Y2 blocker 2.
Screening O=C(O)c1cn(-c2ccccc2)nc1-c1ccncc1 returned NPY1 pot ag -18, NPY-Y2 PAM-ag 1, RAM inhibit 0, NPY-Y1 antag 0, WT yeast gro inh 16 and NPY Y2 blocker 4.
O=C(O)c1ccccc1SCC(=O)N1c2ccccc2Sc2ccccc21 was read as NPY1 pot ag 23, NPY-Y2 PAM-ag 12, RAM inhibit 11*, NPY-Y1 antag -1, WT yeast gro inh -14 and NPY Y2 blocker 0.
For Cc1cc(Cl)ccc1OC(C)C(=O)Nc1ccccc1N1CCOCC1 (configuration not stated) the results were NPY1 pot ag -4, NPY-Y2 PAM-ag 4, RAM inhibit 9.5*, NPY-Y1 antag 6, WT yeast gro inh 73* and NPY Y2 blocker 9.
For OCCN(Cc1ccccc1)CC(O)COc1ccc(-c2ccccc2)cc1 (configuration not stated) the results were NPY1 pot ag -10, NPY-Y2 PAM-ag -17, RAM inhibit 0, NPY-Y1 antag 1 and WT yeast gro inh 66*.
Screening O=C1c2ccccc2C2=Nc3ccccc3SC(c3cccc(F)c3)C12 (configuration not stated) returned NPY1 pot ag 25, NPY-Y2 PAM-ag 22, RAM inhibit 4, NPY-Y1 antag -3, WT yeast gro inh 84* and NPY Y2 blocker -3.
Screening CN(C)CCCN(C(=O)CCc1ccccc1)c1nc2ccc(Cl)cc2s1 returned NPY1 pot ag 14, NPY-Y2 PAM-ag 2, RAM inhibit 0, NPY-Y1 antag -1, WT yeast gro inh 91 and NPY Y2 blocker 3.
c1ccc(C2=Nn3c(nnc3-c3ccco3)SC2)cc1 was read as NPY1 pot ag -13, NPY-Y2 PAM-ag 15, RAM inhibit 9.3*, NPY-Y1 antag 3 and WT yeast gro inh 14.
`O=C(c1ccccc1)N1CCN2C(=O)c3ccccc3C12c1ccc(Cl)cc1` (configuration not stated) gave NPY1 pot ag 11, NPY-Y2 PAM-ag 9, RAM inhibit 1, NPY-Y1 antag 16, WT yeast gro inh -9 and NPY Y2 blocker 9.
Screening CC(C)CN1C(=O)c2ccc(C(=O)Nc3ccncc3)cc2C1=O returned NPY1 pot ag 26, NPY-Y2 PAM-ag 8, RAM inhibit 3, NPY-Y1 antag -4, WT yeast gro inh -7 and NPY Y2 blocker 1.
COc1ccc(CN2CCC(N3CCC(C(=O)N4CCOCC4)CC3)CC2)c(F)c1 was read as NPY1 pot ag -22, NPY-Y2 PAM-ag -13, RAM inhibit 1, NPY-Y1 antag -2 and WT yeast gro inh 10.
Screening CC1CC2(CCCCC2)Nc2c1ccc1ccccc21 (configuration not stated) returned NPY1 pot ag 4, NPY-Y2 PAM-ag 11, RAM inhibit 9.4*, NPY-Y1 antag 0, WT yeast gro inh 8 and NPY Y2 blocker 2.
`COc1cccc(OC)c1C(=O)NNC(=O)c1cccc(COc2ccc3c(c2)CCC3)c1` gave NPY1 pot ag 0, NPY-Y2 PAM-ag 5, RAM inhibit 1, NPY-Y1 antag 1, WT yeast gro inh 0 and NPY Y2 blocker 5.
For CCOc1ccc(NCc2nnc(SCc3ccc(Cl)cc3)n2-c2ccccc2)cc1 the results were NPY1 pot ag -10, NPY-Y2 PAM-ag -19, RAM inhibit 4, NPY-Y1 antag 0, WT yeast gro inh 60* and NPY Y2 blocker 2.
For Cc1c(C(=O)Nc2nc3ccccc3[nH]2)oc2ccccc12 the results were NPY1 pot ag -1, NPY-Y2 PAM-ag 0, RAM inhibit 2, NPY-Y1 antag 3, WT yeast gro inh 32 and NPY Y2 blocker 5.
CN1CCN(CCCN2c3ccccc3Sc3ccc(C(F)(F)F)cc32)CC1 was read as NPY1 pot ag 0, NPY-Y2 PAM-ag 17, RAM inhibit 0, NPY-Y1 antag 1, WT yeast gro inh 93*! and NPY Y2 blocker 0.
`CCOC(=O)c1c(NC(NC(C)=O)C(Cl)(Cl)Cl)sc2c1CCCC2` (configuration not stated) gave NPY1 pot ag 2, NPY-Y2 PAM-ag 1, RAM inhibit 4, NPY-Y1 antag 3, WT yeast gro inh 67* and NPY Y2 blocker 0.
Screening CC12CN(C(=O)c3ccc([N+](=O)[O-])cc3)CC(C)(CN(C(=O)c3ccc([N+](=O)[O-])cc3)C1)C2=O returned NPY1 pot ag 6 and NPY-Y2 PAM-ag -8.
For COC(=O)[C@H](C)[C@@H]1C[C@@]1(C)[C@@H](NC(=O)OCc1ccccc1)c1ccccc1 the results were NPY1 pot ag 8, NPY-Y2 PAM-ag 6, RAM inhibit 8.6*, NPY-Y1 antag 2, WT yeast gro inh 19 and NPY Y2 blocker 5.
`CCCCC(=O)NC(=S)Nc1ccccc1N1CCCCC1` gave NPY1 pot ag 10, NPY-Y2 PAM-ag 1, RAM inhibit -1, NPY-Y1 antag 1, WT yeast gro inh 65* and NPY Y2 blocker 8.
N#CCCN1CCN(S(=O)(=O)c2cc(Cl)ccc2Cl)CC1 was read as NPY1 pot ag -10, NPY-Y2 PAM-ag -15, RAM inhibit 1, NPY-Y1 antag 1 and WT yeast gro inh -10.
Screening COc1ccc(C(=O)NC(=S)Nc2cccc(NC(=O)c3ccco3)c2)cc1[N+](=O)[O-] returned NPY1 pot ag -3, NPY-Y2 PAM-ag -13, RAM inhibit 2, NPY-Y1 antag 11, WT yeast gro inh 6 and NPY Y2 blocker 0.
Screening CSc1n[nH]c(-c2sccc2OCc2ccc(C)cc2)n1 returned NPY1 pot ag -15, NPY-Y2 PAM-ag -3, RAM inhibit 0, NPY-Y1 antag 0, WT yeast gro inh 7 and NPY Y2 blocker 1.
`Cc1cc(N(C(=O)c2ccco2)C(C(=O)NC2CCCCC2)c2ccccc2)ccc1-n1cnnn1` (configuration not stated) gave NPY1 pot ag -1, NPY-Y2 PAM-ag 4, RAM inhibit 2, NPY-Y1 antag 6, WT yeast gro inh -5 and NPY Y2 blocker 1.

Screening results deposited in PubChem by several laboratories.
